Laboratory results from ChEMBL document CHEMBL1777792, “Synthesis and evaluation of indole-based new scaffolds for antimicrobial activities--identification of promising candidates” (Bioorg Med Chem Lett, 2011).

Legend:
[1] = system: Candida albicans; assay: Antifungal activity against Candida albicans in yeast extract-peptone-glucose medium at 250 ug/ml after 48 hrs by disc diffusion assay in presence of 150 ug/ml of congo red; assay type: functional
In short: (§1)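 C. albicans cells at a set number were spread on YEPD agar, either plain or containing the cell-wall disruptant named in the line (SDS, Congo red or calcofluor white). Compound solution, or the reference solvent as control, was spotted onto 0.5 cm discs placed on the lawn. Plates were incubated at 30 °C and the inhibition zone diameter was measured.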

[2] = system: Candida albicans; assay: Antifungal activity against Candida albicans in yeast extract-peptone-glucose medium at 250 ug/ml after 48 hrs by disc diffusion assay in presence of 100 ug/ml of calcofluor white; assay type: functional; in short: as §1
[3] = system: Candida albicans; assay: Antifungal activity against Candida albicans in yeast extract-peptone-glucose medium at 250 ug/ml after 48 hrs by disc diffusion assay in presence of rhodamine 6G
[4] = system: Candida albicans; assay: Antifungal activity against Candida albicans in yeast extract-peptone-glucose medium at 250 ug/ml after 48 hrs by disc diffusion assay in presence of 0.01% of sodium dodecylsulphate; assay type: functional; details: read-out: DIZ; in short: as §1
[5] = system: Candida albicans; assay: Antifungal activity against Candida albicans in synthetic dextrose minimal medium after 48 hrs by ELISA based serial dilution method
[6] = system: Candida albicans; assay: Antifungal activity against Candida albicans in yeast extract-peptone-glucose medium at 250 ug/ml after 48 hrs by disc diffusion assay; assay type: functional; details: read-out: DIZ; in short: as §1
[7] = system: Escherichia coli; assay: Antibacterial activity against Escherichia coli harboring ampicillin-resistance gene encoding plasmid at 250 ug/ml after 24 hrs by disc diffusion assay; assay type: functional; details: read-out: DIZ
In short: (§2)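 Disc diffusion used an E. coli strain carrying a plasmid that encodes an ampicillin-resistance gene. Inhibition zone diameters were recorded and compared against the corresponding solvent controls.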

[8] = system: Candida albicans; assay: Antifungal activity against Candida albicans in yeast extract-peptone-glucose medium at 300 ug/ml after 48 hrs by disc diffusion assay in presence of 0.01% of sodium dodecylsulphate; assay type: functional; details: read-out: DIZ; in short: as §1
[9] = system: Candida albicans; assay: Antifungal activity against Candida albicans in yeast extract-peptone-glucose medium at 300 ug/ml after 48 hrs by disc diffusion assay in presence of 150 ug/ml of congo red; assay type: functional; in short: as §1
[10] = system: Escherichia coli; assay: Antibacterial activity against Escherichia coli harboring ampicillin-resistance gene encoding plasmid at 300 ug/ml after 24 hrs by disc diffusion assay; assay type: functional; details: read-out: DIZ; in short: as §2
[11] = system: Candida albicans; assay: Antifungal activity against Candida albicans in yeast extract-peptone-glucose medium at 300 ug/ml after 48 hrs by disc diffusion assay in presence of […]; assay type: functional
In short: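 This is a C. albicans disc diffusion on YEPD agar containing rhodamine 6G, a substrate of the Cdr1p/Cdr2p ATP-dependent efflux pumps, to test for enhanced R6G toxicity. A set number of cells was spread, and 0.5 cm discs were spotted with compound solution or reference solvent. Plates were incubated at 30 °C and the zone diameter was measured.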

[12] = system: Candida albicans; assay: Antifungal activity against Candida albicans in yeast extract-peptone-glucose medium at 150 ug/ml after 48 hrs by disc diffusion assay in presence of 100 ug/ml of calcofluor white; assay type: functional; in short: as §1
[13] = system: Candida albicans; assay: Antifungal activity against Candida albicans in yeast extract-peptone-glucose medium at 150 ug/ml after 48 hrs by disc diffusion assay; assay type: functional; details: read-out: DIZ; in short: as §1
[14] = system: Candida albicans; assay: Antifungal activity against Candida albicans in yeast extract-peptone-glucose medium at 150 ug/ml after 48 hrs by disc diffusion assay in presence of 0.01% of sodium dodecylsulphate; assay type: functional; details: read-out: DIZ; in short: as §1
[15] = system: Candida albicans; assay: Antifungal activity against Candida albicans in yeast extract-peptone-glucose medium at 150 ug/ml after 48 hrs by disc diffusion assay in presence of 150 ug/ml of congo red; assay type: functional; details: read-out: DIZ; in short: as §1
[16] = system: Escherichia coli; assay: Antibacterial activity against Escherichia coli harboring ampicillin-resistance gene encoding plasmid at 333 ug/ml after 24 hrs by disc diffusion assay; assay type: functional; details: read-out: DIZ; in short: as §2
[17] = system: Candida albicans; assay: Antifungal activity against Candida albicans in yeast extract-peptone-glucose medium at 300 ug/ml after 48 hrs by disc diffusion assay; assay type: functional; details: read-out: DIZ; in short: as §1
[18] = system: Candida albicans; assay: Antifungal activity against Candida albicans in yeast extract-peptone-glucose medium at 374 ug/ml after 48 hrs by disc diffusion assay in presence of 0.01% of sodium dodecylsulphate; assay type: functional; details: read-out: DIZ
In short: (§3)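 Disc diffusion on YEPD agar containing a cell-wall-disrupting agent (SDS, Congo red or calcofluor white) and spread with a set number of C. albicans cells. Compound and reference solvent spotted on 0.5 cm discs. Incubated at 30 °C, then inhibition zone diameter measured against solvent.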

[19] = system: Candida albicans; assay: Antifungal activity against Candida albicans in yeast extract-peptone-glucose medium at 374 ug/ml after 48 hrs by disc diffusion assay in presence of rhodamine 6G
[20] = system: Candida albicans; assay: Antifungal activity against Candida albicans in yeast extract-peptone-glucose medium at 374 ug/ml after 48 hrs by disc diffusion assay in presence of 150 ug/ml of congo red; assay type: functional; in short: as §3
[21] = system: Candida albicans; assay: Antifungal activity against Candida albicans in yeast extract-peptone-glucose medium at 500 ug/ml after 48 hrs by disc diffusion assay; assay type: functional; details: read-out: DIZ
In short: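 Solid-phase assay on YEPD agar spread with a set number of C. albicans cells. Compound solution and reference solvent spotted onto 0.5 cm discs. Plates incubated at 30 °C, and inhibition zone diameter measured against solvent control.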

[22] = system: Candida albicans; assay: Antifungal activity against Candida albicans in yeast extract-peptone-glucose medium at 500 ug/ml after 48 hrs by disc diffusion assay in presence of 100 ug/ml of calcofluor white; assay type: functional; in short: as §3
[23] = system: Candida albicans; assay: Antifungal activity against Candida albicans in yeast extract-peptone-glucose medium at 500 ug/ml after 48 hrs by disc diffusion assay in presence of 150 ug/ml of congo red; assay type: functional; in short: as §3
[24] = system: Candida albicans; assay: Antifungal activity against Candida albicans in yeast extract-peptone-glucose medium at 500 ug/ml after 48 hrs by disc diffusion assay in presence of rhodamine 6G
[25] = system: Escherichia coli; assay: Antibacterial activity against Escherichia coli harboring ampicillin-resistance gene encoding plasmid at 500 ug/ml after 24 hrs by disc diffusion assay; assay type: functional; details: read-out: DIZ; in short: as §2
[26] = system: Candida albicans; assay: Antifungal activity against Candida albicans in yeast extract-peptone-glucose medium at 500 ug/ml after 48 hrs by disc diffusion assay in presence of 0.01% of sodium dodecylsulphate; assay type: functional; details: read-out: DIZ; in short: as §3

Compound: O=C(NCc1ccccc1)C(=O)c1cn(CCCn2cc(C(=O)C(=O)NCc3ccccc3)c3ccccc32)c2ccccc12
- diameter of the inhibition zone (DIZ) [1]: 8 mm
- diameter of the inhibition zone (DIZ) [2]: 7 mm
- diameter of the inhibition zone (DIZ) [3]: 7 mm
- zone of inhibition at 250 µg/mL [4]: 8.5 mm
- IC50 [5]: 121 µM
- zone of inhibition at 250 µg/mL [6]: 9 mm
- zone of inhibition at 250 µg/mL [7]: 12 mm

Compound: O=C(C(=O)N1CCCCC1)c1cn(Cc2ccc(Cn3cc(C(=O)C(=O)N4CCCCC4)c4ccccc43)cc2)c2ccccc12
- zone of inhibition at 300 µg/mL [8]: 7.5 mm
- diameter of the inhibition zone (DIZ) [9]: 7.5 mm
- zone of inhibition at 300 µg/mL [10]: 9 mm
- diameter of the inhibition zone (DIZ) [11]: 6 mm

Compound: O=C(C(=O)N1CCCCC1)c1cn(CCCCn2cc(C(=O)C(=O)N3CCCCC3)c3ccccc32)c2ccccc12
- diameter of the inhibition zone (DIZ) [12]: 6 mm
- zone of inhibition at 150 µg/mL [13]: 6 mm
- zone of inhibition at 150 µg/mL [14]: 6.5 mm
- zone of inhibition at 150 µg/mL [15]: 6 mm
- zone of inhibition at 300 µg/mL [10]: 10.5 mm

Compound: O=C(C(=O)N1CCOCC1)c1cn(CCCCn2cc(C(=O)C(=O)N3CCOCC3)c3ccccc32)c2ccccc12
- diameter of the inhibition zone (DIZ) [1]: 5 mm
- diameter of the inhibition zone (DIZ) [2]: 7.5 mm
- diameter of the inhibition zone (DIZ) [3]: 7.5 mm
- zone of inhibition at 333 µg/mL [16]: 10 mm
- zone of inhibition at 250 µg/mL [4]: 7 mm
- zone of inhibition at 250 µg/mL [6]: 6 mm

Compound: OC(Cn1cncn1)(Cn1cncn1)c1ccc(F)cc1F [FLUCONAZOLE]
- zone of inhibition at 300 µg/mL [17]: 15 mm

Compound: O=C(C(=O)N1CCCCC1)c1cn(CCCn2cc(C(=O)C(=O)N3CCCCC3)c3ccccc32)c2ccccc12
- zone of inhibition at 374 µg/mL [18]: 7.5 mm
- diameter of the inhibition zone (DIZ) [19]: 6.5 mm
- diameter of the inhibition zone (DIZ) [20]: 6.5 mm
- zone of inhibition at 250 µg/mL [7]: 9.5 mm

Compound: O=C(C(=O)N1CCCCC1)c1cn(CCCn2cc(C(=O)C(=O)N3CCCCC3)c3cc(Br)ccc32)c2ccc(Br)cc12
- zone of inhibition at 500 µg/mL [21]: 6 mm
- diameter of the inhibition zone (DIZ) [22]: 6.5 mm
- diameter of the inhibition zone (DIZ) [23]: 9.5 mm
- diameter of the inhibition zone (DIZ) [24]: 7.5 mm
- zone of inhibition at 500 µg/mL [25]: 9 mm
- zone of inhibition at 500 µg/mL [26]: 8 mm
